Diaphorase act: compounds boosting diaphorase resazurin reduction – biochemical, uHTS, resorufin fluorescence, counter-screen for diaphorase-coupled primary assays, primary screen | Diaphorase/resazurin coupled assay, 16 min; hits give high values; 1 = vehicle wells, 0 = NADH-free wells | activation factor at 20 µM | 190,000 tested, 0.005% active | AID 1229, 2008;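 active = diaphorase activity raised at least twofold by the compound at 20 µM; inactive = activation factor below 2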
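Assay system: Purified diaphorase enzyme from Clostridium kluyveri | Amount: Enzyme 0.07 U/mL final | Dosing: Compound 20 µM once, DMSO 1% | Timing: 16 min reaction at room temperature | Detection: Fluorescence, excitation 544 nm and emission 590 nm | Evaluation: Higher resorufin formation from activation or reduction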
DTT redox prof: compounds producing H2O2 with reducing agent – biochemical, NIH compound library profiling, artefact control for MLSCN library redox annotation, primary screen | DTT-dependent redox cycling H2O2, phenol red/HRP absorbance; 100% = 100 µM peroxide control, 0% = buffer | activation, % at 10 µM | 200,000 tested, 0.03% active | AID 878, 2007;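 active = activation of at least 50% relative to the plate's high and low controls in the primary single-dose screen; inactive = activation below 50%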;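 note: compound incubated with DTT at 0.8 mM final as the reducing agent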
PfG6PD inh: PfG6PD enzyme inhibitors, primary screen, biochemical, fluorescence intensity, uHTS; 350,000 tested, 0.78% active; PfGluPho enzyme, NADPH resazurin-diaphorase fluorescence; inhibition, % at 20 µM;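 active = inhibition reaching at least a set limit at 20 µM in the primary screen, cut at about 59% in these data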
Diaphorase inh: diaphorase inhibitors and chemical oxidizers, primary screen, counter-screen for diaphorase-coupled primary assays, biochemical, uHTS, resorufin fluorescence. diaphorase resazurin-to-resorufin fluorescence, NADH, 16 min; bacterial (C. kluyveri) enzyme, not human. inhibition, % at 20 µM. 190,000 tested, 0.69% active;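 active = primary screen inhibition at 20 µM above a set limit, cut at about 50% in these data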
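Assay system – diaphorase enzyme from Clostridium kluyveri · Amount – diaphorase 0.14 U/mL (working solution) · Times – reaction incubation of 16 min at room temperature · Controls – No-NADH positive control and DMSO neutral control · Signal – resorufin fluorescence 544/590 nm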
Lmaj promast: Leishmania major promastigote growth inhibition, primary screen. Leishmania major promastigotes, resazurin fluorescence viability. inhibition, % at 10 µM. 200,000 tested, 9% active;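 note: promastigotes grown with compound for 44 hours at 28 °C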
G6PDH CS: L. mesenteroides G6PDH inhibitors, counter-screen for G6PDH-coupled screening assays, biochemical, Leuconostoc mesenteroides enzyme. inhibition, % at 5 µM. Purified L. mesenteroides G6PDH, diaphorase/resazurin coupled fluorescence, 45 min. 200,000 tested, 0.12% active
Large screens that a line does not name were inactive. The entries come from a sample that favours hits as a whole. Cut-off read from the data, not from the text of the source, unless noted: active = inhibition above about 50%; inactive = the rest.

CC(C)NS(=O)(=O)c1ccc(OCC(=O)NCC2CCCO2)c(Cl)c1 (stereo not given)	none
CN=C1SC(CC(=O)Nc2c(C)cccc2C)C(=O)N1/N=C/c1cccs1 (stereo not given)	Lmaj promast 54.6
Cc1ccccc1C(=O)Nc1nc(=S)ss1	none
CC(C)C(=O)Nc1cccc(NC(=S)NC(=O)c2ccc([N+](=O)[O-])cc2)c1	none
COc1cc(S(=O)(=O)N(Cc2ccco2)C2CCCC2)ccc1-n1cnnn1	Lmaj promast 71
O=C(N/N=C/c1ccc(-c2ccc([N+](=O)[O-])cc2)o1)[C@H]1C[C@@H]1c1ccccc1	none (no result: Diaphorase act, DTT redox prof, Diaphorase inh, Lmaj promast, G6PDH CS)
COc1ccc(/C=N/NC(=O)c2ccc(CN3c4cccc5cccc(c45)S3(=O)=O)cc2)cc1	Lmaj promast 82
O=C1N=C(N2CCOCC2)S/C1=C/c1ccc(-c2ccccc2Cl)o1	none
FC(F)(F)c1cccc(N2CCN(CC3CC=CCC3)CC2)c1 (stereo not given)	Lmaj promast 93.1
Cc1c(Cl)cccc1NS(=O)(=O)c1ccc2c(c1)C1C=CCC1C(c1ccc(C(=O)O)cc1)N2 (stereo not given)	Diaphorase inh 59
COCCOC(=O)C1=C(N)OC2=C(C(=O)CC(C)(C)C2)C1c1cccnc1 (stereo not given)	Lmaj promast 82
C=CCNC(=O)CC(=O)N/N=C/c1cccc(C)c1	none
CC(C)(CC(=O)O)CC(=O)N1CCN(c2cc(C(F)(F)F)nc3ccccc23)CC1	none (no result: Diaphorase act, DTT redox prof, Diaphorase inh, Lmaj promast, G6PDH CS)
OC(CN1CCOCC1)C12CC3CC(CC(C3)C1)C2 (stereo not given)	none
CN(C)C(CNC(=O)c1cccc(OC(F)F)c1)c1ccco1 (stereo not given)	Lmaj promast 59 (no result: DTT redox prof)
COc1ccc(C2=Nc3ccccc3OC2)cc1	Lmaj promast 98
Cc1nc(NC(=O)c2ccc(OCC(C)C)cc2)sc1Cc1ccc2c(c1)OCO2	none
CC(NC(=S)NCCN1CCOCC1)C12CC3CC(CC(C3)C1)C2 (stereo not given)	Lmaj promast 90.5
Cc1cc(OCCCn2ccnc2)ccc1C(C)C	Lmaj promast 99.3
Cc1cccc(N2CCN(C(=O)Cn3sc4nc(C)cc(C)c4c3=O)CC2C)c1 (stereo not given)	PfG6PD inh 105
O=C(Nc1ccc([N+](=O)[O-])c(NC(=O)c2cccnc2)c1)c1cccnc1	none (no result: Diaphorase act, DTT redox prof, Diaphorase inh, Lmaj promast, G6PDH CS)
CCOc1cccc(OCCCNCCCOC)c1	Lmaj promast 88.4
CN1CCN(CCCN2c3ccccc3Sc3ccc(Cl)cc32)CC1	Lmaj promast 100
COc1cc(OC)c(NS(=O)(=O)c2cccc(C(=O)OCC(=O)NCC3CCCO3)c2)cc1Cl (stereo not given)	Lmaj promast 79.9
Cc1cc(C)c2c(=O)n(CC(=O)N3CCC(Cc4ccccc4)CC3)sc2n1	Lmaj promast 78 (no result: PfG6PD inh)
Cc1cccc(N2CCN(C(c3cccs3)c3nnnn3C(C)(C)C)CC2)c1C (stereo not given)	Lmaj promast 76.0
O=[N+]([O-])c1cc(C(F)(F)F)cc([N+](=O)[O-])c1NCCCN1CCOCC1	none
c1cc(Nc2cccc3nccnc23)c2nccnc2c1	none
Cc1ccc2nc3c(c(Nc4ccc(O)cc4)c2c1)CCC3	none (no result: Diaphorase act, DTT redox prof, Diaphorase inh, Lmaj promast, G6PDH CS)
CC1CN(C(=O)CCNC(=O)c2ccc(Cl)cc2)CC(C)O1 (stereo not given)	none (no result: Diaphorase act, DTT redox prof, Diaphorase inh, Lmaj promast, G6PDH CS)
Cc1ccc([C@@H]2[C@@H]3C(=O)N(c4ccccc4)C(=O)[C@@H]3[C@]3(C)C(=O)N(Cc4ccc(-c5ccccc5)cc4)CC(=O)N23)o1	none (no result: Diaphorase act, DTT redox prof, Diaphorase inh, Lmaj promast, G6PDH CS)
COc1ccc(-c2cc(-c3ccc(O)cc3)nc(N)c2C#N)cc1OC	Lmaj promast 65.0 (no result: Diaphorase act, Diaphorase inh)
CN(C)N(C(=O)c1cc(-c2cccs2)nn1-c1ccccc1)C1CCS(=O)(=O)C1 (stereo not given)	none (no result: Diaphorase act, DTT redox prof, Diaphorase inh, Lmaj promast, G6PDH CS)
O=C(CSc1nc2ccccc2[nH]1)Nc1ccc2c(c1)CCC2	Lmaj promast 76

High-throughput results: PubChem, several laboratories
